Reference: ChEMBL document CHEMBL1157729, “Structure-activity relationship and mechanism of action studies of manzamine analogues for the control of neuroinflammation and cerebral infections” (J Med Chem, 2010)
In brackets after ≈: the same amount, converted by molar mass. Activity calls are given as the source filed them. No cut-off for these calls is given here.

Legend:
Plasmodium falciparum [1] = test: Antiplasmodial activity against chloroquine-sensitive Plasmodium falciparum D6 after 72 hrs by LDH assay; assay type: functional, organism-based; details: Plasmodium falciparum, D6, 72 h; read-out: IC50
Plasmodium falciparum [2] = test: Antiplasmodial activity against chloroquine-resistant Plasmodium falciparum W2 after 72 hrs by LDH assay; assay type: functional, organism-based; details: Plasmodium falciparum, W2, 72 h; read-out: IC50
Vero [3] = test: Cytotoxicity against african green monkey Vero cells up to 4.6 ug/mL after 48 hrs by neutral red assay; assay type: cell-based; details: chlorocebus sabaeus
Summary of the method: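 Vero cells were seeded at 25,000 cells/well and incubated for 24 h, then exposed to serially diluted samples for 48 h. Viable cells were counted by Neutral Red assay, with doxorubicin as positive control. IC50 was taken from dose-response curves.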

[4] = system: Mycobacterium tuberculosis; test: Antimycobacterial activity against Mycobacterium tuberculosis H37Rv; assay type: functional, organism-based
Candida albicans = test: Antifungal activity against Candida albicans ATCC 90028; assay type: functional, organism-based
Summary of the method: (§1)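 Broth microdilution per modified CLSI method; samples serially diluted in 20% DMSO/saline, tested in duplicate; inocula set by OD630 of suspensions in incubation broth; growth read at 630 nm before and after incubation; amphotericin B drug control.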

Cryptococcus neoformans = test: Antifungal activity against Cryptococcus neoformans ATCC 90113; assay type: functional, organism-based; summary of the method: as §1
[5] = system: Mycobacterium intracellulare; test: Antimycobacterial activity against Mycobacterium intracellular ATCC 23068; assay type: functional, organism-based
Summary of the method: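 Modified Franzblau method; samples serially diluted in 20% DMSO/saline, tested in duplicate; inoculum set by OD630; fluorescence read at 544ex/590em before and after incubation; ciprofloxacin drug control.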

[6] = (§2) Antineuroinflammatory activity in LPS-stimulated rat neonatal microglia assessed as inhibition of PMA-induced superoxide anion production preincubated 15 mins prior to PMA challenge measured after 70 mins; assay type: functional, cell-based
[7] = (§3) Antineuroinflammatory activity in LPS-stimulated rat neonatal microglia assessed as inhibition of PMA-induced TXB2 production preincubated 15 mins prior to PMA challenge measured after 70 mins; assay type: functional, cell-based
[8] = Antineuroinflammatory activity in LPS-stimulated rat neonatal microglia assessed as drug level causing 50% PMA-induced LDH release preincubated 15 mins prior to PMA challenge measured after 70 mins; assay type: functional
Summary of the method: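 Neonatal rat microglia (2 × 10^5/well) primed with E. coli LPS 0.3 ng/mL for 17 h at 35.9 °C, washed with HBSS, given compound (0.01–10 μM) or DMSO 15 min, then PMA 1 μM; LDH read spectrophotometrically after 70 min; LDH50 relative to Triton X-100 (0.1%) release; duplicates.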

Vero [9] = test: Cytotoxicity against african green monkey Vero cells after 48 hrs by neutral red assay; assay type: cell-based; details: chlorocebus sabaeus
Summary of the method: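 Vero cells seeded at 25,000/well and grown 24 h, then exposed to serially diluted samples for 48 h. Viable cells measured by neutral red assay, with doxorubicin as positive control. IC50 taken from dose-response curves.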

Microglia [10] = test: as §2; assay type: functional, cell-based
Microglia [11] = test: as §3; assay type: functional, cell-based
Plasmodium berghei [12] = test: Antiplasmodial activity against Plasmodium berghei NK65 infected in Swiss Webster mice (Mus musculus) assessed as inhibition of parasitaemia at 200 mg/kg, perorally administered 1 day after infection measured after 5 days post infection; assay type: functional; design: Activity: scale not given: the % may be the effect or the level left; details: route oral
Summary of the method: (§4)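 Male Swiss Webster mice (18-20 g, ≥5/group) inoculated i.p. with 2×10^7 P. berghei NK-65 parasitized RBC, given a single oral dose (100 μl, SSV or dilute HCl vehicle); parasitemia by Giemsa-stained tail blood smears days 5–28; activity as % decrease versus untreated controls on day 5.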

Plasmodium berghei [13] = test: Antiplasmodial activity against Plasmodium berghei NK65 infected in Swiss Webster mice (Mus musculus) assessed as average parasitaemia at 200 mg/kg, perorally administered 1 day after infection measured after 5 days post infection; assay type: functional; details: route oral
Summary of the method: (§5)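 Male Swiss Webster mice (18-20 g), at least 5 per group, were inoculated ip with 2×10^7 P. berghei NK-65-parasitized red cells from a donor mouse and given a single oral dose (100 μl). Stock was made in SSV or 0.1 M HCl and diluted in SSV or 0.01 M HCl. Parasitemia was read from Giemsa-stained tail blood smears from day 5 to day 28. Cure meant no parasitemia through day 28.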

Plasmodium berghei [14] = test: Antiplasmodial activity against Plasmodium berghei NK65 infected in Swiss Webster mice (Mus musculus) assessed as average parasitaemia at 200 mg/kg, perorally administered 1 day after infection measured after 14 days post infection; assay type: functional; details: route oral; summary of the method: as §5
Plasmodium berghei [15] = test: Antiplasmodial activity against Plasmodium berghei NK65 infected in Swiss Webster mice (Mus musculus) assessed as average parasitaemia at 200 mg/kg, perorally administered 1 day after infection measured after 21 days post infection; assay type: functional; details: route oral; summary of the method: as §5
Plasmodium berghei [16] = test: Antiplasmodial activity against Plasmodium berghei NK65 infected in Swiss Webster mice (Mus musculus) assessed as average parasitaemia at 200 mg/kg, perorally administered 1 day after infection measured after 28 days post infection; assay type: functional; details: route oral; summary of the method: as §4
Plasmodium berghei [17] = test: Antiplasmodial activity against Plasmodium berghei NK65 infected in Swiss Webster mice (Mus musculus) assessed as parasitaemia cure at 200 mg/kg, perorally administered 1 day after infection measured after 28 days post infection; assay type: functional; details: route oral; summary of the method: as §5
MDCK = test: Apparent permeability across apical to basolateral side of MDCK cells expressing MDR; assay type: ADME, cell-based, Canis lupus familiaris; details: dog
Summary of the method: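 MDR-MDCK cells (passage 12-40) seeded at 75,000 cells/cm2 and grown 8 days on Transwell inserts to a monolayer. Bidirectional transport over 2 h in HBSS pH 7.4 with test substance at 50 μM and caffeine (5 μM) as standard. Donor and receiver samples quantified by LC-MS. Cumulative amount transported plotted against time to derive apparent permeability.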

Plasmodium berghei [18] = test: Antiplasmodial activity against Plasmodium berghei NK65 infected in Swiss Webster mice (Mus musculus) assessed as average parasitaemia at 200 mg/kg, perorally administered 1 day after infection measured after 10 days post infection; assay type: functional; details: route oral; summary of the method: as §4
Plasmodium yoelii = test: Antiplasmodial activity against Plasmodium yoelii infected in perorally dosed mice (Mus musculus); assay type: functional; details: po

SMILES	IC50 (Plasmodium falciparum [1]) [µg/mL]	IC50 (Plasmodium falciparum [2]) [µg/mL]	MIC [4] [µg/mL]	IC50 (Candida albicans) [µg/mL]	IC50 (Cryptococcus neoformans) [µg/mL]	IC50 [5] [µg/mL]	IC50 [6] [nM]	IC50 [7] [nM]	Activity [8] [µM]	other results
Cn1c2ccccc2c2ccnc(C3=C[C@@]4(O)CC/C=C\CCCCN5CC[C@@H]3[C@]3(C[C@@H]6/C=C\CCCCN6[C@H]34)C5)c21 [9-N-METHYLMANZAMINE A]	1.9 (≈ 3.38 µM)	1 (≈ 1.78 µM)	> 64	> 20	> 20	> 20	> 10000	> 10000	>10	Activity (Vero [3]): Non-toxic
CC(C)(C)Cn1c2ccccc2c2ccnc(C3=C[C@@]4(O)CC/C=C\CCCCN5CC[C@@H]3[C@]3(C[C@@H]6/C=C\CCCCN6[C@H]34)C5)c21 [9-N-NEOPENTYLMANZAMINE A]	2.4 (≈ 3.88 µM)	2.8 (≈ 4.52 µM)	4 (≈ 6.46 µM)	7 (≈ 11.3 µM)	4 (≈ 6.46 µM)	0.5 (≈ 0.808 µM)	70	70	>10	IC50 (Vero [9]): 0.7 µg/mL (≈ 1.13 µM)
CCCn1c2ccccc2c2ccnc(C3=C[C@@]4(O)CC/C=C\CCCCN5CC[C@@H]3[C@]3(C[C@@H]6/C=C\CCCCN6[C@H]34)C5)c21 [9-N-PROPYLMANZAMINE A]	0.69 (≈ 1.17 µM)	0.74 (≈ 1.25 µM)	37 (≈ 62.6 µM)	> 20	> 20	2 (≈ 3.38 µM)	3000	> 10000	>10	IC50 (Vero [9]): 3.7 µg/mL (≈ 6.26 µM)
Oc1cccc2c1[nH]c1c(C3=C[C@@]4(O)CCCCCCCCN5CC[C@@H]3[C@]3(C[C@@H]6CCCCCCN6[C@H]34)C5)nccc12 [15,16,32,33-TETRAHYDRO-8-HYDROXYMANZAMINE A]	0.09 (≈ 0.158 µM)	0.62 (≈ 1.09 µM)	24 (≈ 42.2 µM)	6 (≈ 10.5 µM)	1.5 (≈ 2.64 µM)	0.1 (≈ 0.176 µM)	> 10000	1970	>10	Activity (Microglia [10]): inactive; Activity (Microglia [11]): inactive
CCN(CC)CCCC(C)Nc1ccnc2cc(Cl)ccc12 (stereo unspecified) [CHLOROQUINE]										Activity (Plasmodium berghei [12]): 100%; Activity (Plasmodium berghei [13]): 0%; Activity (Plasmodium berghei [14]): 0.2%; Activity (Plasmodium berghei [15]): 4%; Activity (Plasmodium berghei [16]): 8%; Activity (Plasmodium berghei [17]): 80%
Cl.O[C@]12C=C(c3nccc4c3[nH]c3ccccc34)[C@@H]3CCN(CCCC/C=C\CC1)C[C@@]31C[C@@H]3/C=C\CCCCN3[C@H]12 [MANZAMINE A HCL]										Papp (MDCK): 1.9 ×10⁻⁶ cm/s
C=C[C@H]1CN2CC[C@H]1C[C@H]2[C@H](O)c1ccnc2ccc(OC)cc12 [QUININE]										Activity (Plasmodium berghei [12]): 26%; Activity (Plasmodium berghei [13]): 7.3%; Activity (Plasmodium berghei [18]): 14%; Activity (Plasmodium berghei [14]): 32%; Activity (Plasmodium berghei [15]): 45%; Activity (Plasmodium berghei [17]): 0%
C[C@H]1[C@H](OC(=O)CCC(=O)[O-])O[C@@H]2O[C@@]3(C)CC[C@H]4[C@H](C)CC[C@@H]1[C@@]24OO3.[Na+] [SODIUM ARESUNATE]										ED50 (Plasmodium yoelii): 4.1 mg/kg; ED90 (Plasmodium yoelii): 17 mg/kg
O[C@]12C=C(c3nccc4c3[nH]c3ccccc34)[C@@H]3CCN(CCCCCCCC1)C[C@@]31C[C@@H]3CCCCCCN3[C@H]12 [TETRAHYDROMANZAMINE A]		1.5 (≈ 2.71 µM)	50 (≈ 90.4 µM)	7.5 (≈ 13.6 µM)	0.9 (≈ 1.63 µM)	0.45 (≈ 0.814 µM)	> 10000	> 10000	>10	Activity (Microglia [10]): inactive; Activity (Microglia [11]): inactive
